The target in experiment [1] is D(1A) dopamine receptor (Rattus norvegicus) (UniProt P18901). Kind of experiment: Affinity for Dopamine receptor D1 binding sites was evaluated in a test involving displacement of [3H]- fenoldopam in rat striatum. The experiment is classed as tissue-based. (In general: Loss of bound radioactivity is the signal in a displacement assay; it reports binding, not function.)

Experiment [2] shares this target. Description: Stimulation of dopamine-sensitive rat caudate adenylate cyclase or antagonism of dopamine stimulus as measure of D1 efficacy; No stimulation. The experiment is classed as functional.
Experiment [3] has as its target D(2) dopamine receptor (Bos taurus) (UniProt P20288). Description: Affinity for Dopamine receptor D2 was evaluated from the ability to displace [3H]spiroperidol from homogenized bovine pituitary. The method in brief:
(§1)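 Bovine anterior pituitary homogenate with [3H]spiroperidol ~0.25 nM. Screened at 10^-5 and 10^-7 M; where displacement was 50% or more, IC50 was determined. KBind = IC50/(1 + L/KD), spiroperidol KD 0.3 nM.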

The species entered for experiment [4] is Oryctolagus cuniculus. Kind of experiment: The D2 efficacy was evaluated in isolated perfused rabbit ear artery test; No response at 1 uM. The experiment is classed as functional. The method in brief:
(§2)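 Isolated perfused rabbit ear artery given brief intermittent nerve stimulation; concentration-dependent inhibition of the constrictor response measured. EC50 is the concentration giving 50% inhibition of constriction. Antagonist KB values for (S)-sulpiride determined by the Furchgott method, in nM.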

In experiment [5] the target is D(1A) dopamine receptor (Rattus norvegicus) (UniProt P18901). Kind of experiment: The ability of a compound to stimulate dopamine-sensitive rat caudate adenylate cyclase or to antagonise the stimulant of dopamine was used as measure of D1 efficacy. The experiment is classed as functional.
Experiment [6] deals with D(2) dopamine receptor (Bos taurus) (UniProt P20288). Description: Affinity for Dopamine receptor D2 was evaluated from the ability to displace [3H]spiroperidol from homogenized bovine uM. The following applies: concentration not given here. The procedure, abridged:
as §1

For experiment [7], the species on record is Oryctolagus cuniculus. Description: The D2 efficacy was evaluated in isolated perfused rabbit ear artery test. The experiment is classed as functional. The following applies: read-out: ED50 (the source's name). The procedure, abridged: as §2

Calls of active or inactive are those of the source. The rule behind the calls is not given here.

The term inhibition denotes the drop in the measured response relative to a control, in per cent.

Sequence of D(1A) dopamine receptor (Rattus norvegicus) (P18901 whole entry): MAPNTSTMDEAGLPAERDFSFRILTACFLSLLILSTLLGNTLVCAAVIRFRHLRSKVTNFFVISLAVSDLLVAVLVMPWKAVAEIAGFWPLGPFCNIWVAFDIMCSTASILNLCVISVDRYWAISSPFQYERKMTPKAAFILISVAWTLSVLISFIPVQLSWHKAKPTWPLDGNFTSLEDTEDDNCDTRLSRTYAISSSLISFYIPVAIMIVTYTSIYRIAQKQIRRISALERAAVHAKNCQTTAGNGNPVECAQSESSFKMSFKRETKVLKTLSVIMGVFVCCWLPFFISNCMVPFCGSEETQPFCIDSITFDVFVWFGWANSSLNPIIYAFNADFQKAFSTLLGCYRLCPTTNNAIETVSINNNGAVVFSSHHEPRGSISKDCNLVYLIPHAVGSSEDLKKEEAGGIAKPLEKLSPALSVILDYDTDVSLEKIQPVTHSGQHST
Sequence of D(2) dopamine receptor (Bos taurus) (P20288 whole entry): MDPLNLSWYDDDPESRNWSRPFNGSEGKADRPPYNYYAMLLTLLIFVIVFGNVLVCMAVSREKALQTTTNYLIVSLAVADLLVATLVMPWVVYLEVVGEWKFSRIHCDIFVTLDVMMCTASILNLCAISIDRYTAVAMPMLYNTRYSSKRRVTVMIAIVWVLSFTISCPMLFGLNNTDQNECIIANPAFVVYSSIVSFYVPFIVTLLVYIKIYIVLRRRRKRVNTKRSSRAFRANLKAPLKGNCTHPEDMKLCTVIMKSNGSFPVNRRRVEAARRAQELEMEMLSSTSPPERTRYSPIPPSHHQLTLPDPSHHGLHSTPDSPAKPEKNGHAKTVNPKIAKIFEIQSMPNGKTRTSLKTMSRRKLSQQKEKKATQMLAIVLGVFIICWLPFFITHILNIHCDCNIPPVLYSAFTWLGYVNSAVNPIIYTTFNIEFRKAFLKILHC

Take `CCCN(CCC)C1CCc2cc(Cl)c(O)c(Cl)c2C1` (stereo not drawn): the K Bind in experiment [1] was > 10 µM; in experiment [3] it was 10.4 µM. In experiment [2], the ED50 result is “inactive”.
For the compound `CCCN(CCC)C1CCc2cc(O)c(Cl)cc2C1` (stereo not drawn), the K Bind in experiment [1] amounted to 8.23 µM; in experiment [3], 0.9 µM. Besides, the ED50 entry in experiment [2] is “inactive”.
In the case of `NC1CCc2cc(Cl)c(O)cc2C1` (stereo not drawn), the K Bind in experiment [1] came to 1.44 µM; in experiment [3], 1.05 µM. The ED50 entry (in experiment [2]; in the experiment filed under Oryctolagus cuniculus [4]) was “inactive” each time.
As for `CCCN(CCC)C1CCc2cc(O)c(O)c(Cl)c2C1` (stereo not drawn), the values for the K Bind in experiment [1] and in experiment [3] were 0.62 µM and 0.24 µM, respectively.
As to `NCCc1ccc(O)c(O)c1`, in experiment [5], the ED50 turned out to be 3500 nM.
On to `NC1CCc2c(cc(O)c(O)c2Cl)C1` (stereo not drawn), for which the figures for the K Bind in experiment [1] and in experiment [3] were 0.84 µM and 0.47 µM, respectively. In addition, the ED50 result in experiment [2] is “inactive”.
Compound `NC1CCc2c(cc(O)c(O)c2F)C1` (stereo not drawn) had an ED50 in experiment [5] of 1600 nM. The K Bind came out at 0.074 µM in experiment [1] and 0.52 µM in experiment [3].
The compound `NC1CCc2cc(Cl)c(O)c(Cl)c2C1` (stereo not drawn) came in with an inhibition in experiment [6] of 30%. In addition, the K Bind in experiment [1] stood at 2.97 µM.
Consider `CN(C)C1CCc2c(ccc(O)c2Cl)C1` (stereo not drawn), for which the results for the K Bind in experiment [1] and in experiment [3] were 5.95 µM and 3.5 µM, respectively.
As for `NC1CCc2cc(O)c(Cl)cc2C1` (stereo not drawn), the figures for the K Bind in experiment [1] and in experiment [3] were 1.97 µM and 4.47 µM, respectively. The ED50 entry in experiment [2] is “inactive”.
`NC1CCc2cc(O)c(O)c(Cl)c2C1` (stereo not drawn) came in with an ED50 in experiment [5] of 1400 nM. For the same compound, the K Bind in experiment [1] stood at 0.043 µM; in experiment [3], 3.16 µM. The EC50 in the experiment listed under Oryctolagus cuniculus [7] was found to be 536000 nM.
`CCCN(CCc1ccc(O)cc1)C1CCc2cc(O)c(O)c(Cl)c2C1` (stereo not drawn): the figures for the K Bind in experiment [1] and in experiment [3] were 0.27 µM and 0.033 µM, respectively.
For the compound `CN(C)C1CCc2cc(Cl)c(O)cc2C1` (stereo not drawn), the K Bind in experiment [1] came to 2.63 µM; in experiment [3] it was 1.55 µM. The ED50 entry in experiment [2] was “inactive”.
`NC1CCc2cc(O)c(O)c(F)c2C1` (stereo not drawn) yielded an ED50 in experiment [5] of 2200 nM. The values for the K Bind in experiment [1] and in experiment [3] were 0.062 µM and 1.27 µM, respectively.
Compound `CN(C)C1CCc2cc(Cl)c(O)c(Cl)c2C1` (stereo not drawn) registered an inhibition in experiment [6] of 29%. Besides, the K Bind in experiment [1] is > 20 µM.
In the case of `Oc1ccc(CCNC2CCc3cc(O)c(O)c(Cl)c3C2)cc1` (stereo not drawn), the K Bind in experiment [1] was 0.145 µM; in experiment [3], 0.41 µM.
On to `CCCN(CCC)C1CCc2cc(F)c(O)cc2C1` (stereo not drawn), for which the figures for the K Bind in experiment [1] and in experiment [3] were 1.74 µM and 0.43 µM, respectively.
Turning to `NC1CCc2cc(F)c(O)cc2C1` (stereo not drawn), the K Bind is 0.37 µM in experiment [1] and 0.66 µM in experiment [3].
Take `CCCN(CCC)CC1CCc2cc(F)c(O)cc2C1` (stereo not drawn): the K Bind was > 50 µM in experiment [1] and 14.1 µM in experiment [3].
As to `NC1CCc2c(ccc(O)c2Cl)C1` (stereo not drawn), the K Bind in experiment [1] is > 10 µM; in experiment [3], 11.6 µM.
As to `CCCN(CCC)C1CCc2c(ccc(O)c2Cl)C1` (stereo not drawn), the K Bind was 2.25 µM in experiment [1] and 0.85 µM in experiment [3].
For the compound `NC1CCc2cc(O)c(O)cc2C1` (stereo not drawn), the ED50 in experiment [5] is 2700 nM. Besides, the K Bind in experiment [1] turned out to be 0.07 µM; in experiment [3], 0.21 µM.
Take `CN(C)C1CCc2cc(O)c(Cl)cc2C1` (stereo not drawn): the K Bind amounted to 2.3 µM in experiment [1] and 0.09 µM in experiment [3]. The ED50 result in experiment [2] is “inactive”.
For `CCCN(CCC)C1CCc2cc(Cl)c(O)cc2C1` (stereo not drawn), in that order: 4.71 µM, 1.63 µM and “inactive”.
With `CN(C)C1CCc2cc(F)c(O)cc2C1` (stereo not drawn), the K Bind in experiment [1] was 0.76 µM; in experiment [3] it was 0.47 µM.

These data come from ChEMBL document CHEMBL1123482, “Synthesis and dopaminergic activity of some halogenated mono- and dihydroxylated 2-aminotetralins” (1986).
